Measurements reported in ChEMBL document CHEMBL4732185, “Synthesis, biological evaluation and structure-activity relationship of novel dichloroacetophenones targeting pyruvate dehydrogenase kinases with potent anticancer activity” (Eur J Med Chem, 2021).
The source made the active and inactive calls.

Columns and labels:
A-375 [1] = assay: Induction of apoptosis in human A375 cells assessed as necrotic cells at 5 uM after 12 hrs by annexinV-FITC/propidium iodide staining based flow cytometric analysis (reference value: 0.56%); assay type: functional
A-375 [2] = assay: Induction of apoptosis in human A375 cells assessed as necrotic cells at 5 uM after 24 hrs by annexinV-FITC/propidium iodide staining based flow cytometric analysis (reference value: 0.56%); assay type: functional
[3] = Toxicity in mouse xenografted with human A375 cells assessed as reduction in body weight at 5 mg/kg, im administered once per three days for 21 days; assay type: organism-based; conditions: in vivo, 504 h, time 21 day
Procedure, shortened: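 A375 cells at 80% confluence harvested with trypsin/EDTA, resuspended in serum-free DMEM, and injected subcutaneously into the right flank. Tumours visible at 7 days. Mice randomized to vehicle or 5 mg/kg (n = 4/group), dosed intramuscularly once every three days. Body weight followed over 21 days.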

[4] = biological target: [Pyruvate dehydrogenase (acetyl-transferring)] kinase isozyme 1, mitochondrial (Homo sapiens, UniProt Q15118); assay: Binding affinity to PDK1 (unknown origin) by isothermal titration calorimetry
Sequence of [Pyruvate dehydrogenase (acetyl-transferring)] kinase isozyme 1, mitochondrial (Q15118 whole entry): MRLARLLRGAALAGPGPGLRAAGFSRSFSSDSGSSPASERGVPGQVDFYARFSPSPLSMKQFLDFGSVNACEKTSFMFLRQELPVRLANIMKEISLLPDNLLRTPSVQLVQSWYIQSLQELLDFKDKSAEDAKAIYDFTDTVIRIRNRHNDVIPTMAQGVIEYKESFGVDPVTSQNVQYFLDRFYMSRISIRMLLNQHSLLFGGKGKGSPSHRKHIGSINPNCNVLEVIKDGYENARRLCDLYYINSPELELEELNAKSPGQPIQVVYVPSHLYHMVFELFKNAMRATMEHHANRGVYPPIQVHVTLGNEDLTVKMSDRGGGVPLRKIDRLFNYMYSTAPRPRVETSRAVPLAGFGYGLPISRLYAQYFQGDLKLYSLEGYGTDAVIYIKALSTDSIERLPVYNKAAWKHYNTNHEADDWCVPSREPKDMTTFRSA
Procedure, shortened: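 Isothermal titration calorimetry at 25 °C. Compound dissolved in DMSO, diluted to 100 µM in buffer and placed in the titration syringe; 250 µL of PDK protein solution in the reaction cell. Titrant added in 2.5 µL increments per injection.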

A-375 [5] = assay: Induction of cell cycle arrest in human A375 cells assessed as accumulation at S phase at 2.5 uM after 24 hrs by propidium iodide staining based flow cytometric analysis (reference value: 37.33%); assay type: functional
A-375 [6] = assay: Induction of mitochondrial membrane depolarization in human A375 cells at 2 to 10 uM after 4 hrs by TMRM staining based confocal microscopic analysis; assay type: functional, cell-based; conditions: dose 2-10 µM
Procedure, shortened: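 A375 cells seeded at 4 x 10⁴ cells/mL and grown overnight at 37 °C. Treated 4 h at 37 °C. TMRM in fresh medium added for 15 min at 37 °C. Cells washed 3 times with cool PBS and imaged by laser scanning confocal microscopy.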

A-375 [7] = assay: Inhibition of cell migration in human A375 cells at 0.5 to 2 uM after 24 hrs by wound healing assay; assay type: functional, cell-based; conditions: dose 0.5-2 µM
Procedure, shortened: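 A375 monolayer scratched and treated for 24 h, imaged at ×100. Closure ratio (%) = (start scratched area − after scratched area)/start scratched area, compared with control. P < 0.05 versus control considered significant.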

A-375 [8] = assay: Induction of cell cycle arrest in human A375 cells assessed as accumulation at G1 phase at 5 uM after 24 hrs by propidium iodide staining based flow cytometric analysis (reference value: 52.65%); assay type: functional
MCF7 [9] = assay: Antiproliferative activity against human MCF7 cells assessed as growth inhibition at 1 uM after 72 hrs by MTT assay relative to control; assay type: functional; conditions: read-out: GI
Procedure, shortened: (§1)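 Single-concentration MTT screen on MCF-7 and A549 cells grown in DMEM + 10% FBS. Cells at 3000–6000/well, cultured overnight, then given compound in buffer with 1% DMSO for 72 h. MTT (0.5 mg/mL) added for 4 h, formazan dissolved in DMSO, A570 read. Percent inhibition reported as the average ± S.D. of three independent measurements.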

A-375 [10] = assay: Induction of mitochondrial membrane depolarization in human A375 cells at 2 to 10 uM after 4 hrs by JC-1 staining based confocal microscopic analysis; assay type: functional, cell-based; conditions: dose 2-10 µM
Procedure, shortened: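 Mitochondrial membrane potential. A375 cells seeded at 4 × 10^4 cells/mL, grown overnight, then treated at 2, 5 or 10 µM at 37 °C for 4 h. Stained with JC-1 in fresh medium for 15 min at 37 °C, washed three times with cool PBS and imaged by laser scanning confocal microscopy (red J-aggregate vs green monomer).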

A-375 [11] = assay: Induction of apoptosis in human A375 cells assessed as viable cells at 5 uM after 12 hrs by annexinV-FITC/propidium iodide staining based flow cytometric analysis (reference value: 97.94%); assay type: functional; conditions: read-out: Activity
MCF7 [12] = assay: Antiproliferative activity against human MCF7 cells assessed as growth inhibition at 10 uM after 72 hrs by MTT assay relative to control; assay type: functional; conditions: read-out: GI; procedure, shortened: as §1
SH-SY5Y = assay: Antiproliferative activity against human SHSY-5Y cells assessed as growth inhibition after 72 hrs by MTT assay; assay type: functional, cell-based; conditions: Homo sapiens, SH-SY5Y, 72 h; read-out: IC50
Procedure, shortened: (§2)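 MTT viability assay. Cancer lines seeded at 3000–6000 cells/well and L02 at 7000 cells/well, cultured overnight, then exposed to a full dose range for 72 h. MTT (0.5 mg/mL) added for 4 h, supernatant removed, formazan dissolved in DMSO, absorbance read at 570 nm. IC50 taken as the mean of three independent experiments. Cells grown in DMEM + 10% FBS, 37 °C, 5% CO2.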

A-375 [13] = assay: Induction of apoptosis in human A375 cells assessed as late apoptotic cells at 1 uM after 36 hrs by annexinV-FITC/propidium iodide staining based flow cytometric analysis (reference value: 1.02%); assay type: functional
A-375 [14] = assay: Induction of cell cycle arrest in human A375 cells assessed as accumulation at G1 phase after 24 hrs by propidium iodide staining based flow cytometric analysis; assay type: functional; conditions: dose 1-5 µM
A-375 [15] = assay: Induction of cell cycle arrest in human A375 cells assessed as accumulation at S phase at 1 uM after 24 hrs by propidium iodide staining based flow cytometric analysis (reference value: 37.33%); assay type: functional
A-375 [16] = assay: Induction of apoptosis in human A375 cells assessed as late apoptotic cells at 5 uM after 12 hrs by annexinV-FITC/propidium iodide staining based flow cytometric analysis (reference value: 0.63%); assay type: functional
A-375 [17] = assay: Induction of apoptosis in human A375 cells assessed as late apoptotic cells at 5 uM after 36 hrs by annexinV-FITC/propidium iodide staining based flow cytometric analysis (reference value: 1.02%); assay type: functional
A-375 [18] = assay: Induction of apoptosis in human A375 cells assessed as viable cells at 2.5 uM after 36 hrs by annexinV-FITC/propidium iodide staining based flow cytometric analysis (reference value: 94.15%); assay type: functional; conditions: read-out: Activity
A-375 [19] = assay: Inhibition of PDK in human A375 cells assessed as reduction lactate formation at 2.5 to 5 uM after 4 hrs by Nova Bio-profile Flex analyzer; assay type: cell-based; conditions: dose 2.5-5 µM
Procedure, shortened: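 A375 cells seeded at 2.5 × 10⁵/well in 24-well plates and cultured overnight. Treated 4 h at 37 °C. Medium collected and centrifuged 4 min at 12000 rpm for lactate determination.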

A-375 [20] = assay: Induction of cell cycle arrest in human A375 cells assessed as accumulation at G1 phase at 2.5 uM after 24 hrs by propidium iodide staining based flow cytometric analysis (reference value: 52.65%); assay type: functional
L02 = assay: Cytotoxicity against human L02 cells assessed as reduction in cell viability after 72 hrs by MTT assay; assay type: cell-based; conditions: Homo sapiens, L02, 72 h; read-out: IC50; procedure, shortened: as §2
A-375 [21] = assay: Induction of apoptosis in human A375 cells assessed as early apoptotic cells at 2.5 uM after 36 hrs by annexinV-FITC/propidium iodide staining based flow cytometric analysis (reference value: 3.2%); assay type: functional
A-375 [22] = assay: Inhibition of PDK in human A375 cells assessed as increase in oxygen consumption rate after 4 hrs by XFe cell Mito stress test assay; assay type: cell-based; conditions: dose 2.5-5 µM
Procedure, shortened: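 A375 cells attached, then given an extra 100 µL growth medium and incubated 24 h. Treated 4 h, then rinsed twice with pre-warmed XFe base medium. OCR measured as in a previous report.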

Question: Which Activity (A-375 [1]) does the source give for CC(C)(CO)c1ccc(Nc2ccc(C(=O)C(Cl)Cl)cc2[N+](=O)[O-])cc1 here?
Answer: 1.65%

Question: And the Activity (A-375 [2])?
Answer: 3.56%

Question: What about the Activity [3] of the same compound?
Answer: Non-Toxic

Question: What about the Kd [4] of the same compound?
Answer: 210 nM

Question: And the Activity (A-375 [5])?
Answer: 30.75%

Question: What about the Activity (A-375 [6]) of the same compound?
Answer: Active

Question: And the inhibition (A-375 [7])?
Answer: Active

Question: And the Activity (A-375 [8])?
Answer: 66.86%

Question: And the inhibition of growth at 1 µM (MCF7 [9])?
Answer: 38.9%

Question: What about the Activity (A-375 [10]) of the same compound?
Answer: Active

Question: And the viability at 5 µM (A-375 [11])?
Answer: 82.8%

Question: What about the inhibition of growth at 10 µM (MCF7 [12]) of the same compound?
Answer: 95.3%

Question: What about the IC50 (SH-SY5Y) of the same compound?
Answer: 1700 nM

Question: What about the Activity (A-375 [13]) of the same compound?
Answer: 7.43%

Question: What about the Activity (A-375 [14]) of the same compound?
Answer: Dose-dependent effect

Question: What about the Activity (A-375 [15]) of the same compound?
Answer: 34.63%

Question: What about the Activity (A-375 [16]) of the same compound?
Answer: 6.88%

Question: And the Activity (A-375 [17])?
Answer: 38.81%

Question: And the viability at 2.5 µM (A-375 [18])?
Answer: 68.9%

Question: What about the inhibition (A-375 [19]) of the same compound?
Answer: Active

Question: And the Activity (A-375 [20])?
Answer: 60.75%

Question: What about the IC50 (L02) of the same compound?
Answer: 14400 nM

Question: What about the Activity (A-375 [21]) of the same compound?
Answer: 5.6%

Question: And the inhibition (A-375 [22])?
Answer: Dose-dependent effect
